Test results as given in ChEMBL document CHEMBL2346582, “Guanidino anthrathiophenediones as G-quadruplex binders: uptake, intracellular localization, and anti-Harvey-Ras gene activity in bladder cancer cells” (J Med Chem, 2013).
Active and inactive are the calls of the source. The calls are words filed in the database; no cut-off is given here.

How the values were obtained:
T-24 [1] = experiment: Cellular uptake in human T24 cells assessed as accumulation in nucleoplasm at 2.5 uM after 2 hrs by propidium iodide staining-based confocal microscopic analysis; type: ADME, cell-based; settings: t-24, 2 h
In short: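 T24 cells plated (3 × 10^5) on coverslips and treated after 24 h with 2.5 μM ligand for 2 h. Fixed in 3% paraformaldehyde and permeabilized with Triton X-100. Cytoplasm immunostained for DRP1 with FITC secondary; nuclei stained with propidium iodide plus RNase A. Ligand red fluorescence excited at 543 nm; confocal Z-sections at 2 μm intervals.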

T-24 [2] = experiment: Cellular uptake in human T24 cells at 4 degC by FACS flow cytometric analysis; type: ADME, cell-based
In short: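 T24 cells incubated with ligand at 4 °C or 37 °C. Intracellular ligand fluorescence measured by flow cytometry in the FL3 (680 nm) channel.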

Homo sapiens [3] = species: Homo sapiens; experiment: Thermal stabilization of human telomeric G-quadruplex FAM-TTAGGGTTAGGGTTAGGGTTAGGG-TAMRA DNA assessed as melting temperature at 1:5 DNA:ligand ratio by FRET assay
In short: (§1)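 Telomeric quadruplex (TTAGGG)4, 200 nM, dual-labelled, in 100 mM KCl, Tris-HCl buffer. Melted with ligand at r = 1, 2, 3, 4 or 5 ([ligand]/[quadruplex]). Samples equilibrated 5 min at 20 °C, then heated in 1 °C/min steps to 95 °C; TM read from the donor/acceptor emission.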

Homo sapiens [4] = species: Homo sapiens; experiment: Thermal stabilization of human telomeric G-quadruplex FAM-TTAGGGTTAGGGTTAGGGTTAGGG-TAMRA DNA assessed as melting temperature at 1:4 DNA:ligand ratio by FRET assay; in short: as §1
Homo sapiens [5] = species: Homo sapiens; experiment: Thermal stabilization of human telomeric G-quadruplex FAM-TTAGGGTTAGGGTTAGGGTTAGGG-TAMRA DNA assessed as melting temperature at 1:3 DNA:ligand ratio by FRET assay; in short: as §1
Homo sapiens [6] = species: Homo sapiens; experiment: Thermal stabilization of human telomeric G-quadruplex FAM-TTAGGGTTAGGGTTAGGGTTAGGG-TAMRA DNA assessed as melting temperature at 1:2 DNA:ligand ratio by FRET assay; in short: as §1
Homo sapiens [7] = species: Homo sapiens; experiment: Thermal stabilization of human telomeric G-quadruplex FAM-TTAGGGTTAGGGTTAGGGTTAGGG-TAMRA DNA assessed as melting temperature at 1:1 DNA:ligand ratio by FRET assay; in short: as §1
T-24 [8] = experiment: Binding affinity to HRAS G-quadruplex DNA in human T24 cells assessed as reduction in p21HRAS level at 5 uM after 48 hrs by immunoblotting analysis; type: cell-based
In short: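 T24 cells treated with 5 μM ligand for 48 or 72 h. Lysates (30 μg) run on 12% SDS-PAGE and immunoblotted with monoclonal anti-HRAS and β-actin antibodies, with HRP detection. HRAS level = (p21HRAS/β-actin treated)/(p21HRAS/β-actin untreated) × 100.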

T-24 [9] = experiment: Binding affinity to HRAS G-quadruplex DNA in human T24 cells assessed as reduction in p21HRAS level at 5 uM by immunoblotting analysis relative to control
HEK293 [10] = experiment: Cellular uptake in human HEK293 cells at 0.5 to 10 uM after 10 mins to 8 hrs by flow cytometric analysis; type: ADME, cell-based; settings: hek293, 10 µM
In short: (§2)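 Flow cytometric uptake of 10 μM ligand over time (15 min, 1, 2, 6, 8 h; T24, and up to 8 h in NIH 3T3 and 293). Cells plated at 5 × 10^4 per well the day before. Ligand fluorescence detected in FL3 (680 nm), at least 10,000 cells acquired.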

HEK293 [11] = experiment: Cellular uptake in human HEK293 cells at 0.5 to 10 uM after 8 hrs by flow cytometric analysis; type: ADME, cell-based; settings: hek293, 8 h
In short: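 Cells plated at 5 × 10^4 per well and treated next day with ligand at […] for 8 h. Then trypsinized, resuspended in PBS and analysed by flow cytometry (488 nm excitation, FL3 680 nm, log scale), at least 10,000 cells per sample. Uptake read from intrinsic ligand red fluorescence.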

T-24 [12] = experiment: Cellular uptake in human T24 cells at 0.5 to 10 uM after 10 mins to 8 hrs by flow cytometric analysis; type: ADME, cell-based; settings: t-24, 10 µM; in short: as §2
Homo sapiens [13] = species: Homo sapiens; experiment: Binding affinity to 32mer duplex DNA (unknown origin) at 5 uM by UV-vis titration

Drug uptake (T-24 [1])	Drug uptake (T-24 [2])	Tm (Homo sapiens [3])	Tm (Homo sapiens [4])	Tm (Homo sapiens [5])	Tm (Homo sapiens [6])	Tm (Homo sapiens [7])	Drug uptake (HEK293 [10])	Drug uptake (HEK293 [11])	Drug uptake (T-24 [12])	Activity (Homo sapiens [13])	Structure (SMILES)	Activity (T-24 [8])	Activity (T-24 [9])
Active	Active	83.7 °C	81.1 °C	79.1 °C	76.3 °C	58.5 °C	–	–	–	–	N=C(N)NCCCCNc1c2c(c(NCCCCNC(=N)N)c3sccc13)C(=O)c1ccccc1C2=O	Active	Active
–	Active	–	–	–	–	–	Active	Active	Active	Active	N=C(N)NCCNc1c2c(c(NCCNC(=N)N)c3sccc13)C(=O)c1ccccc1C2=O	Active	Active
